CAL PDZ FP-1 = CAL PDZ peptide-binding inhibitors, primary screen, biochemical, fluorescence polarization, Cer-tagged CAL PDZ, HTS. inhibition, % at 20 µM. AID 504414, 2011. Golgi-associated PDZ and coiled-coil motif-containing protein (Homo sapiens), Q9HD26. 330,000 tested, 0.02% active. purified CAL PDZ, TMR-peptide fluorescence polarization, 1 h;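 active means highest replicate inhibition of at least 40%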;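 further: plate controls were DMSO neutral control wells for no effect and unlabeled competitor peptide control wells for full effect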
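Test system: purified CerCALP PDZ construct; Compound dosing: one concentration, 20 µM compound; Also added: TMR-labelled reporter peptide T*-PRC34 bound in PDZ groove; Read-out: inhibition from polarization loss; Controls: unlabelled peptide and DMSO controls; Signal: FP readout, S and P plane fluorescence; Incubation: 1 h at RT.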
CAL PDZ FP-2 = untagged CAL PDZ binding inhibitors, primary screen, biochemical, fluorescence polarization, HTS | purified CAL PDZ, TMR-peptide fluorescence polarization, 1 h | inhibition, % at 24.9 µM | 300,000 tested, 0.92% active;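 active means mean inhibition of at least 30% with at least half of replicates also reaching 30%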;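 further: 0% = DMSO neutral control and 100% = excess unlabeled competitor peptide PRC23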
DYRK1A inh = rat Dyrk1A kinase inhibitors, primary screen, biochemical, single point, plate reader | Dual specificity tyrosine-phosphorylation-regulated kinase 1A (Rattus norvegicus), Q63470 | ADP-Glo luminescence, NFATc1 peptide | inhibition, % at 12.5 µM | 310,000 tested, 0.43% active | AID 504441, 2011; in the data active means inhibition above about 50%;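 further: plate controls were vehicle with enzyme for no effect and no enzyme for full effect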
ALR H2O2 inh = inhibitors of human ALR sulfhydryl oxidase, primary screen, biochemical, H2O2 detection, HRP-luminol luminescence, single point | AID 485317, 2010 | inhibition, % (concentration not given with the values) | purified ALR, DTT oxidation | FAD-linked sulfhydryl oxidase ALR (Homo sapiens), P55789 | 290,000 tested, 3.8% active;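 active means mean replicate inhibition above about 79%, with every replicate also reaching it, limit read from the data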
Rtt109 HAT inh = inhibitors of C. albicans Rtt109/Vps75 HAT, primary screen, biochemical, ThioGlo CoA-SH fluorescence, plate reader; Histone acetyltransferase RTT109 (Candida albicans (strain SC5314 / ATCC MYA-2876)), …; purified Rtt109/Vps75, 4 h; inhibition, % at 34.9 µM; 330,000 tested, 0.16% active;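 active means inhibition of at least 50% in every replicate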
Target sequence (Q5AAJ8 whole entry, looked up): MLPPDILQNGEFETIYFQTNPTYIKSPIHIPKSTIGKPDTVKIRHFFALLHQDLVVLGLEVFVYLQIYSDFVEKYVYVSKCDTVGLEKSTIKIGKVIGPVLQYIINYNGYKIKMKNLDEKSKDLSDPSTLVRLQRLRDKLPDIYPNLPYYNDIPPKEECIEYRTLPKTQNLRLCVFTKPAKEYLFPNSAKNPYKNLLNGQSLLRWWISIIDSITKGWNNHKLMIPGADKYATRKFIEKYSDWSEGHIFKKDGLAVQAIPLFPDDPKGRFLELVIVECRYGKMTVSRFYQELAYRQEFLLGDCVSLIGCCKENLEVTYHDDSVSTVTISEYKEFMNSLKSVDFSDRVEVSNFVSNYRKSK
An asterisk follows results filed as active; nt = no result given. Rows were chosen to be rich in hits. Some 4.3% of all compounds tested hit in one or more screens of this group.

SMILES | CAL PDZ FP-1 | CAL PDZ FP-2 | DYRK1A inh | ALR H2O2 inh | Rtt109 HAT inh
COc1cccc(C(=O)Nc2cc(C(=O)NCc3ccc(C)cc3)ccc2N2CCC3(CC2)CC(c2ccccc2)=NO3)c1 | -0.3 | -10.4 | -1.0 | -0.9 | -4.5
O=c1c2cc(O)c(O)cc2oc2cc(O)c(C3OC(CO)C(O)C(O)C3O)c(O)c12 (centres undefined) | -0.8 | -3.1 | -0.4 | 99.3* | -28.8
CN(C(=O)c1nn(C)c2c1CSc1ccccc1-2)c1ccccc1Cl | -1.7 | -1.7 | 4.2 | 0.1 | 10.7
Cc1ccc(-c2csc3ncnc(SCC(=O)NCC4CCCO4)c23)cc1 (centres undefined) | -0.9 | 32.9* | nt | 1.4 | 3.8
Cc1ccc2nc(-c3cccc(S(=O)(=O)N4CCCC4)c3)cn2c1 | -4.1 | -5.6 | nt | 9.5 | 0.6
CCN(CC)CCn1c2c(c(SCC(=O)Nc3ccc(C)c(F)c3)nc1=O)CCCC2 | -1.9 | -4.6 | -5.3 | 97.0* | nt
O=C(CSc1nccc2ccccc12)N1CCN(c2ccccn2)CC1 | -0.6 | nt | 10.8 | 98.3* | -2.9
Cc1c(O)ccc2cc(S(=O)(=O)c3ccccc3)c(=O)oc12 | -0.4 | -4.8 | -0.3 | nt | 9.6
Oc1ccc(/C=N/NC(=S)Nc2cccnc2)cc1 | -1.9 | 0.6 | 4.9 | 99.3* | -11.3
Cc1cc(C)nc(SCNC(=O)c2ccccc2)n1 | nt | 0.5 | 1.3 | 2.4 | -1.0
COC(=O)c1ccc(CN2C(=O)c3ccccc3S2(=O)=O)cc1 | nt | 55.4* | -0.1 | 0.1 | 18.0
O=C(COC(=O)c1ccc(Cl)nc1)Nc1ccc(Cl)cc1 | -1.8 | 3.5 | -2.5 | nt | -1.9
CN(C)c1ccc(CN(C(=O)/C=C/c2ccco2)C2CCS(=O)(=O)C2)cc1 (centres undefined) | nt | nt | nt | 85.8* | nt
CCOC(=O)C1CCCN(c2c(NCCN(CC)c3ccccc3)c(=O)c2=O)C1 (centres undefined) | -0.9 | nt | 2.2 | nt | 3.4
COc1ccc(-c2nnc(SCC(=O)NCC3CCCO3)o2)cc1 (centres undefined) | -0.1 | -5.8 | -2.0 | -0.2 | -9.7
COc1ccccc1C(=O)N/N=C(\C)CC(=O)Nc1ccc(Cl)cn1 | -0.7 | 65.2* | 1.0 | 6.3 | 13.7
Nc1ccc(Oc2cc(N)cc(Oc3ccccc3)c2)cc1 | -0.9 | -3.8 | 1.9 | 99.5* | 8.5
CCOC(=O)/C(C#N)=C1/SC(CC)C(=O)N1c1ccc(C)cc1 (centres undefined) | -0.5 | 55.8* | -1.2 | 17.9 | 1.0
Cc1ccc(NC(=O)CS(=O)CC(=O)Nc2ccccc2-c2ccc(C)o2)cc1 (centres undefined) | -1.5 | -1.2 | -0.8 | 99.1* | -9.9
Cc1ccc(S(=O)(=O)NCCNS(=O)(=O)c2ccc(C)cc2)cc1 | nt | 56.1* | 0.4 | -2.9 | 1.6
COc1cc(/C=C2\C(=N)N3N=C(S(C)(=O)=O)SC3=NC2=O)ccc1OS(=O)(=O)c1ccccc1 | nt | nt | nt | 90.7* | nt
Oc1[nH]c2ccccc2c1N=NC(=S)N1CCOCC1 | 0.7 | 2.8 | 13.4 | 89.6* | 1.5
COc1ccc(NC(=O)CS(=O)CC(=O)Nc2ccc(OC)c(OC)c2)cc1 (centres undefined) | -2.8 | 1.2 | -2.3 | 86.8* | 7.3
CC(C)Cn1cnc2c1c(=O)[nH]c(=O)n2Cc1ccccc1 | 0.1 | 0.2 | -1.8 | nt | -0.9
CCc1ccccc1N1C(=O)CC(N2CCc3ccccc32)C1=O (centres undefined) | 1.0 | -2.2 | -4.0 | 98.8* | 3.8
CC(O)CC(=O)NOCc1ccccc1 (centres undefined) | -1.1 | -4.3 | -3.0 | nt | 2.2
Cc1cccc(C)c1OCC(=O)N(Cc1cccs1)C1CCS(=O)(=O)C1 (centres undefined) | -0.9 | -10.6 | 3.4 | -1.0 | -13.6
COc1ccc(-c2csc(NC(=O)CSc3nnnn3C)n2)cc1OC | -1.5 | -2.2 | 11.7 | 98.4* | -1.1
CC(C)(C)c1ccc(C(=O)NNc2ncccc2-n2cccc2)cc1 | 0.2 | 169.5* | nt | 49.1 | 16.8
Fc1cccc(CN2CCN(Cc3nc(CCc4ccccc4)no3)CC2)c1 | -1.7 | 4.4 | -1.4 | -0.7 | -6.7
